Measurements as given in ChEMBL document CHEMBL1122001, “Darmstoff analogues. 2. Ring and side-chain effects on smooth-muscle contraction” (1982).
Activity calls are given as the source filed them. The calls are words filed in the database; no cut-off is given here.

Legend:
Assay type in all cases: functional
Cavia porcellus [1] = species on record: Cavia porcellus; assay: Compound was tested for its ability to cause contraction of guinea pig ileum; Active
Cavia porcellus [2] = species on record: Cavia porcellus; assay: Potency for guinea pig ileum contraction relative to acetylcholine
Procedure, shortened: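 Ileal strip held in an oxygenated (95% O2/5% CO2) buffer bath under 1-g tension, with contraction magnitude recorded on a dynograph. An acetylcholine control response curve was run first, then a test compound curve after tissue recovery. The value is the ratio of the doses giving 50% of maximal response.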

Cavia porcellus [3] = species on record: Cavia porcellus; assay: Concentration required for half-maximal contraction of guinea pig ileum
Cavia porcellus [4] = species on record: Cavia porcellus; assay: Compound was tested for its ability to cause contraction of guinea pig ileum; Inactive

SMILES	Activity (Cavia porcellus [4])	further results
CCCCCCCC/C=C/CCCCCCCC1COC(COP(=O)([O-])O)CO1.[Na+] (stereo not drawn)	–	Activity (Cavia porcellus [1]): Active; Potency (Cavia porcellus [2]): 0.05%; Concentration (Cavia porcellus [3]): 16 µM
CCCCCCCC/C=C/CCCCCCCC1OC(COP(=O)(O)O)CS1 (cis isomer)	inactive	–
CCCCCCCC/C=C/CCCCCCCC1CCC(COP(=O)(O)O)C1 (cis isomer)	inactive	–
CCCCCCCC/C=C/CCCCCCCC1OCC(COP(=O)([O-])O)O1.[Na+] (cis isomer)	–	Activity (Cavia porcellus [1]): Active; Potency (Cavia porcellus [2]): 0.4%
CCCCCCCC/C=C/CCCCCCCC1CCC(COP(=O)(O)O)O1 (stereo not drawn)	inactive	–
CCCCCCCCCCCCCCCC1COC(COP(=O)(O)O)CO1 (stereo not drawn)	inactive	–
CCCCCCCCCCCCCCCC1CCC(COP(=O)(O)O)C1 (stereo not drawn)	inactive	–
CCCCCCCCCCCCCCCC1CCC(COP(=O)(O)O)O1 (stereo not drawn)	inactive	–
CCCCCCCCCCCCCCCC1OC(COP(=O)(O)O)CS1 (stereo not drawn)	inactive	–
CCCCCCCCCCCCCCCC1OCC(COP(=O)(O)O)O1 (stereo not drawn)	inactive	–
